Assay [1] has as its target T1, Vasopressin receptor (Rattus norvegicus) (UniProt P48974+P30560+Q00788). In words: Antivasopressor potency in terms of blood pressure response in rats anesthetized with urethane and pretreated with phenoxybenzamine. The assay is classed as functional. The procedure, abridged:
(§1)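 Rats anesthetized with urethane, pretreated with phenoxybenzamine; blood pressure responses recorded. USP posterior pituitary reference standard as agonist, given intravenously with antagonist. ED (nmol/kg) is the antagonist dose at which 2x units of agonist match the response to x units without antagonist, log-interpolated from doses above and below. In vivo pA2 uses assumed distribution volume 67 mL/kg.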

Assay [2] deals with T1, Vasopressin receptor (Rattus norvegicus). In words: Antiantidiuretic potency in terms of measuring changes in urine flow in water-loaded rats under ethanol anesthesia. The assay is classed as functional. The procedure, abridged:
(§2)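 Water-loaded rats under ethanol anesthesia; urine flow followed. USP posterior pituitary reference standard as agonist, all injections intravenous. Effective dose (nmol/kg) is the antagonist dose reducing the response to 2x units of agonist to that of x units alone, interpolated on a log scale between bracketing doses. pA2 = negative log of ED divided by assumed distribution volume 67 mL/kg.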

Assay [3] concerns the target T2, Vasopressin receptor (Rattus norvegicus, UniProt P48974+P30560+Q00788). In words: Antivasopressor potency in terms of negative logarithm of the effective doses divided by the estimated volume of distribution. The assay is classed as functional. The procedure, abridged:
as §1

The target of assay [4] is T2, Vasopressin receptor. Nature of the assay: Antiantidiuretic potency in terms of negative logarithm of the effective doses divided by the estimated volume of distribution. The assay is classed as functional, Urine. The essentials: as §2

Each structure is given as a SMILES string. Where only a bound is given, the exact number is not on record here.

`CCOc1ccc(C[C@H]2NC(=O)CC3(CCCCC3)SSC[C@H](C(=O)N3CCCC3C(=O)NCCNC(=O)[C@@H](N)CCCCN)NC(=O)[C@@H](CC(N)=O)NC(=O)[C@H](C(C)C)NC(=O)[C@@H](Cc3ccccc3)NC2=O)cc1` (some centres not stated): the ED was determined as 0.57 nM/kg in assay [1] and 1.2 nM/kg in assay [2].
In the case of `CCOc1ccc(C[C@H]2NC(=O)CC3(CCCCC3)SSC[C@@H](C(=O)N3CCC[C@H]3C(=O)NCCNC(=O)[C@H](N)CCCN)NC(=O)[C@H](CC(N)=O)NC(=O)[C@H](C(C)C)NC(=O)[C@H](Cc3ccccc3)NC2=O)cc1`, the pA2 is reported as 7.86 at Vasopressin receptor [3] and 7.92 at Vasopressin receptor [4].
The corresponding values for `CCOc1ccc(C[C@H]2NC(=O)CC3(CCCCC3)SSC[C@@H](C(=O)NCCNC(=O)[C@@H](N)CCCN=C(N)N)NC(=O)[C@H](CC(N)=O)NC(=O)[C@H](C(C)C)NC(=O)[C@H](Cc3ccccc3)NC2=O)cc1` are 7.95 and 7.54.
For `CCOc1ccc(C[C@H]2NC(=O)CC3(CCCCC3)SSC[C@H](C(=O)N[C@H](CCCN=C(N)N)C(=O)NCC(=O)NCCNC(=O)[C@H](N)CCCN=C(N)N)NC(=O)[C@@H](CC(N)=O)NC(=O)[C@H](C(C)C)NC(=O)[C@@H](Cc3ccccc3)NC2=O)cc1`, the ED in assay [1] stood at 0.73 nM/kg; in assay [2], 0.91 nM/kg.
The corresponding values for `CCOc1ccc(C[C@H]2NC(=O)CC3(CCCCC3)SSC[C@H](C(=O)NCCNC(=O)CN)NC(=O)[C@@H](CC(N)=O)NC(=O)[C@H](C(C)C)NC(=O)[C@@H](Cc3ccccc3)NC2=O)cc1` are 1.66 nM/kg and 18 nM/kg.
Regarding `CCOc1ccc(C[C@H]2NC(=O)CC3(CCCCC3)SSC[C@H](C(=O)NCCNC(=O)[C@H](N)CCCCN)NC(=O)[C@@H](CC(N)=O)NC(=O)[C@H](C(C)C)NC(=O)[C@@H](Cc3ccccc3)NC2=O)cc1`, the ED came out at 0.82 nM/kg in assay [1] and 1.2 nM/kg in assay [2].
`CC(C)C[C@H]1NC(=O)CC2(CCCCC2)SSC[C@@H](C(=O)NCCNC(=O)[C@@H](N)CCCN=C(N)N)NC(=O)[C@H](CC(N)=O)NC(=O)[C@H](C(C)C)NC(=O)[C@H](Cc2ccccc2)NC1=O`: the pA2 was 6.08 on Vasopressin receptor [3] and below 5.5 on Vasopressin receptor [4].
For `CCOc1ccc(C[C@H]2NC(=O)CC3(CCCCC3)SSC[C@H](C(=O)N3CCCC3C(=O)N[C@H](CCCN=C(N)N)C(=O)NCCNC(=O)[C@H](N)CCCN=C(N)N)NC(=O)[C@@H](CC(N)=O)NC(=O)[C@H](C(C)C)NC(=O)[C@@H](Cc3ccccc3)NC2=O)cc1` (some centres not stated), the ED in assay [1] was 0.51 nM/kg; in assay [2] it was 1.4 nM/kg.
For the molecule `CCOc1ccc(C[C@H]2NC(=O)CC3(CCCCC3)SSC[C@@H](C(=O)N[C@@H](CCCN=C(N)N)C(=O)NCC(=O)NCCNC(=O)[C@@H](N)CCCN=C(N)N)NC(=O)[C@H](CC(N)=O)NC(=O)[C@H](C(C)C)NC(=O)[C@H](Cc3ccccc3)NC2=O)cc1`, the pA2 at Vasopressin receptor [3] is reported as 7.96; on Vasopressin receptor [4], 7.87.
For the molecule `CCOc1ccc(C[C@H]2NC(=O)CC3(CCCCC3)SSC[C@H](C(=O)NCCNC(=O)[C@@H](N)CCCN=C(N)N)NC(=O)[C@@H](CC(N)=O)NC(=O)[C@H](C(C)C)NC(=O)[C@@H](Cc3ccccc3)NC2=O)cc1`, the ED amounted to 0.47 nM/kg in assay [1] and 0.83 nM/kg in assay [2].
For `CCOc1ccc(C[C@H]2NC(=O)CC3(CCCCC3)SSC[C@@H](C(=O)N3CCC[C@H]3C(=O)NCCNC(=O)[C@H](N)CCCCN)NC(=O)[C@H](CC(N)=O)NC(=O)[C@H](C(C)C)NC(=O)[C@H](Cc3ccccc3)NC2=O)cc1`, the pA2 at Vasopressin receptor [3] is reported as 8.08; at Vasopressin receptor [4], 7.78.
Take `CCOc1ccc(C[C@H]2NC(=O)CC3(CCCCC3)SSC[C@@H](C(=O)N3CCC[C@H]3C(=O)N[C@@H](CCCN=C(N)N)C(=O)NCCNC(=O)[C@@H](N)CCCN=C(N)N)NC(=O)[C@H](CC(N)=O)NC(=O)[C@H]([C@@H](C)CC)NC(=O)[C@H](Cc3ccccc3)NC2=O)cc1`: the pA2 on Vasopressin receptor [3] was 8.27; at Vasopressin receptor [4], 8.1.
Turning to `CCOc1ccc(C[C@H]2NC(=O)CC3(CCCCC3)SSC[C@H](C(=O)N3CCCC3C(=O)N[C@@H](CCCN=C(N)N)C(=O)NCCNC(=O)[C@H](N)CCCN=C(N)N)NC(=O)[C@@H](CC(N)=O)NC(=O)[C@H]([C@H](C)CC)NC(=O)[C@@H](Cc3ccccc3)NC2=O)cc1` (some centres not stated), the values for the ED in assay [1] and in assay [2] were 0.36 nM/kg and 0.57 nM/kg, respectively.
In the case of `CCOc1ccc(C[C@H]2NC(=O)CC3(CCCCC3)SSC[C@@H](C(=O)NCCNC(=O)[C@@H](N)CCCN)NC(=O)[C@H](CC(N)=O)NC(=O)[C@H](C(C)C)NC(=O)[C@H](Cc3ccccc3)NC2=O)cc1`, the pA2 on Vasopressin receptor [3] is reported as 7.8; at Vasopressin receptor [4], 7.55.
On the same counts, the results for `CCOc1ccc(C[C@H]2NC(=O)CC3(CCCCC3)SSC[C@@H](C(=O)NCCNC(=O)[C@H](N)CCCN=C(N)N)NC(=O)[C@H](CC(N)=O)NC(=O)[C@H](C(C)C)NC(=O)[C@H](Cc3ccccc3)NC2=O)cc1` are 8.15 and 7.95.
For the molecule `CC(C)C[C@H]1NC(=O)CC2(CCCCC2)SSC[C@H](C(=O)NCCNC(=O)C(N)CCCN=C(N)N)NC(=O)[C@@H](CC(N)=O)NC(=O)[C@H](C(C)C)NC(=O)[C@@H](Cc2ccccc2)NC1=O` (some centres not stated), the figures for the ED in assay [1] and in assay [2] were 58 nM/kg and above 234 nM/kg, respectively.
Consider `CCOc1ccc(C[C@H]2NC(=O)CC3(CCCCC3)SSC[C@H](C(=O)NCCNC(=O)C(N)CCCN=C(N)N)NC(=O)[C@@H](CC(N)=O)NC(=O)[C@H](C(C)C)NC(=O)[C@@H](Cc3ccccc3)NC2=O)cc1` (some centres not stated), for which the ED came to 0.75 nM/kg in assay [1] and 2.1 nM/kg in assay [2].
On the same counts, the results for `CCOc1ccc(C[C@H]2NC(=O)CC3(CCCCC3)SSC[C@H](C(=O)NCCNC(=O)[C@@H](CCCN=C(N)N)NC(=O)[C@H](N)CCCN=C(N)N)NC(=O)[C@@H](CC(N)=O)NC(=O)[C@H](C(C)C)NC(=O)[C@@H](Cc3ccccc3)NC2=O)cc1` are 0.86 nM/kg and 1.8 nM/kg.
`CCOc1ccc(C[C@H]2NC(=O)CC3(CCCCC3)SSC[C@@H](C(=O)N[C@@H](CCCN=C(N)N)C(=O)NCC(=O)NCCN)NC(=O)[C@H](CC(N)=O)NC(=O)[C@H](C(C)C)NC(=O)[C@H](Cc3ccccc3)NC2=O)cc1`: the pA2 at Vasopressin receptor [3] is 8.05; on Vasopressin receptor [4], 8.03.
With `CC(C)[C@@H]1NC(=O)[C@@H](Cc2ccccc2)NC(=O)[C@@H](Cc2ccccc2)NC(=O)CC2(CCCCC2)SSC[C@H](C(=O)NCCNC(=O)C(N)CCCN=C(N)N)NC(=O)[C@@H](CC(N)=O)NC1=O` (some centres not stated), the ED in assay [1] was determined as 1.7 nM/kg; in assay [2] it was 8.4 nM/kg.
On the same counts, the results for `CCOc1ccc(C[C@H]2NC(=O)CC3(CCCCC3)SSC[C@H](C(=O)NCCNC(=O)[C@@H](N)CCCN)NC(=O)[C@@H](CC(N)=O)NC(=O)[C@H](C(C)C)NC(=O)[C@@H](Cc3ccccc3)NC2=O)cc1` are 0.59 nM/kg and 4 nM/kg.
`CC[C@H](C)[C@H]1NC(=O)CC2(CCCCC2)SSC[C@H](C(=O)NCCNC(=O)C(N)CCCN=C(N)N)NC(=O)[C@@H](CC(N)=O)NC(=O)[C@H](C(C)C)NC(=O)[C@@H](Cc2ccccc2)NC1=O` (some centres not stated): the results for the ED in assay [1] and in assay [2] were 47 nM/kg and 100 nM/kg, respectively.
On the same counts, the results for `CCOc1ccc(C[C@H]2NC(=O)CC3(CCCCC3)SSC[C@H](C(=O)N3CCCC3C(=O)NCCNC(=O)[C@@H](N)CCCN=C(N)N)NC(=O)[C@@H](CC(N)=O)NC(=O)[C@H](C(C)C)NC(=O)[C@@H](Cc3ccccc3)NC2=O)cc1` (some centres not stated) are 0.48 nM/kg and 0.81 nM/kg.
As to `CCOc1ccc(C[C@H]2NC(=O)CC3(CCCCC3)SSC[C@@H](C(=O)N3CCC[C@H]3C(=O)N[C@@H](CCCN=C(N)N)C(=O)NCCNC(=O)[C@@H](N)CCCN=C(N)N)NC(=O)[C@H](CC(N)=O)NC(=O)[C@H](C(C)C)NC(=O)[C@H](Cc3ccccc3)NC2=O)cc1`, the pA2 on Vasopressin receptor [3] is given as 8.15; at Vasopressin receptor [4], 7.68.
As to `CCOc1ccc(C[C@H]2NC(=O)CC3(CCCCC3)SSC[C@H](C(=O)N[C@H](CCCN=C(N)N)C(=O)NCC(N)=O)NC(=O)[C@@H](CC(N)=O)NC(=O)[C@H](C(C)C)NC(=O)[C@@H](Cc3ccccc3)NC2=O)cc1`, the ED came to 0.56 nM/kg in assay [1] and 1.1 nM/kg in assay [2].
On the same counts, the results for `CCOc1ccc(C[C@H]2NC(=O)CC3(CCCCC3)SSC[C@H](C(=O)N[C@H](CCCN=C(N)N)C(=O)NCC(=O)NCCN)NC(=O)[C@@H](CC(N)=O)NC(=O)[C@H](C(C)C)NC(=O)[C@@H](Cc3ccccc3)NC2=O)cc1` are 0.59 nM/kg and 0.65 nM/kg.
On the same counts, the results for `CCOc1ccc(C[C@H]2NC(=O)CC3(CCCCC3)SSC[C@H](C(=O)NCCNC(=O)[C@H](N)CCCN)NC(=O)[C@@H](CC(N)=O)NC(=O)[C@H](C(C)C)NC(=O)[C@@H](Cc3ccccc3)NC2=O)cc1` are 1.06 nM/kg and 1.9 nM/kg.
Turning to `CCOc1ccc(C[C@@H]2NC(=O)CC3(CCCCC3)SSC[C@@H](C(=O)NCCNC(=O)[C@@H](N)CCCN=C(N)N)NC(=O)[C@H](CC(N)=O)NC(=O)[C@H](C(C)C)NC(=O)[C@H](Cc3ccccc3)NC2=O)cc1`, the values for the pA2 on Vasopressin receptor [3] and on Vasopressin receptor [4] were 7.97 and 6.39, respectively.
Consider `CCOc1ccc(C[C@H]2NC(=O)CC3(CCCCC3)SSC[C@H](C(=O)NCCN)NC(=O)[C@@H](CC(N)=O)NC(=O)[C@H](C(C)C)NC(=O)[C@@H](Cc3ccccc3)NC2=O)cc1`, for which the values for the ED in assay [1] and in assay [2] were 0.47 nM/kg and 5.7 nM/kg, respectively.
As to `CCOc1ccc(C[C@H]2NC(=O)CC3(CCCCC3)SSC[C@H](C(=O)N3CCCC3C(=O)NCCNC(=O)[C@@H](N)CCCN)NC(=O)[C@@H](CC(N)=O)NC(=O)[C@H](C(C)C)NC(=O)[C@@H](Cc3ccccc3)NC2=O)cc1` (some centres not stated), the ED in assay [1] stood at 0.95 nM/kg; in assay [2], 0.82 nM/kg.
The corresponding values for `CCOc1ccc(C[C@@H]2NC(=O)CC3(CCCCC3)SSC[C@H](C(=O)NCCNC(=O)C(N)CCCN=C(N)N)NC(=O)[C@@H](CC(N)=O)NC(=O)[C@H](C(C)C)NC(=O)[C@@H](Cc3ccccc3)NC2=O)cc1` (some centres not stated) are 0.76 nM/kg and 27 nM/kg.

The record behind these values is ChEMBL document CHEMBL1125323, “Potent V2/V1a vasopressin antagonists with C-terminal ethylenediamine-linked retro-amino acids” (J Med Chem, 1992).
